From ChEMBL document CHEMBL1127414 (J Med Chem, 1994)

Key:
[1] = target: T1, Squalene synthase (Rattus norvegicus) (UniProt Q02769); experiment: Concentration required to inhibit rat liver squalene synthase enzyme relative to control (L-694,599)
T1 sequence (whole entry): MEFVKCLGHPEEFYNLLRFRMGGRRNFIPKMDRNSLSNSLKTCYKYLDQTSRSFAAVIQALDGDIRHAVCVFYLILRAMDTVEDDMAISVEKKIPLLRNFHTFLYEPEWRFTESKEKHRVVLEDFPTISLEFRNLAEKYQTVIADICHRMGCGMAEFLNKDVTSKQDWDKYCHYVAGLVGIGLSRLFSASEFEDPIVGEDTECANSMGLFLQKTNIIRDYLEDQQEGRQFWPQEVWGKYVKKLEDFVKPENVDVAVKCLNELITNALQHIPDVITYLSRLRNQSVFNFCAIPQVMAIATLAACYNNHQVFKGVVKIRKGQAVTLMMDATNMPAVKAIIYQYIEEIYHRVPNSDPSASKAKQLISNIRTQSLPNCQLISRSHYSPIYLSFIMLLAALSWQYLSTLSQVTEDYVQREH
How it was run: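 Enzyme from rat liver. […] Inhibitors added in DMSO (0.3% final) as 3-fold serial dilutions, usually up to 30 ng/mL (about 40 nM). IC50 read from % inhibition vs log concentration.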

[2] = target: T2, Squalene synthase (Rattus norvegicus, UniProt Q02769); experiment: Tested for inhibition against squalene synthase enzyme in rat liver
T2 sequence (Q02769 whole entry): T1 sequence (whole entry)

[3] = target: T3, Squalene synthase (Mus musculus) (UniProt P53798); experiment: Tested for the effective dose required for the incorporation of [5-3H]-mevalonolactone into cholesterol by in vivo mouse assay by peroral administration; assay type: functional, organism-based
T3 sequence (whole entry): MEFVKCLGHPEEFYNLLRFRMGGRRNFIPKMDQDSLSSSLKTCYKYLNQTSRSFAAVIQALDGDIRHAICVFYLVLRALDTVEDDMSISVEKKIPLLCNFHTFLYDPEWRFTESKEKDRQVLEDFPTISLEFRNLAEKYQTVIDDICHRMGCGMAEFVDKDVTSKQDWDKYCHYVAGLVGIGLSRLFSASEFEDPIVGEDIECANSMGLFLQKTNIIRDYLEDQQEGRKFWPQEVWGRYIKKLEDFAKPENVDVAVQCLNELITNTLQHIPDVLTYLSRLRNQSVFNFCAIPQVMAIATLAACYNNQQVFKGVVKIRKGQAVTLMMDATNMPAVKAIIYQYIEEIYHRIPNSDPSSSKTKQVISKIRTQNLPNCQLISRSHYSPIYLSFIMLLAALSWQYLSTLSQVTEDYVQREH
How it was run: (§1)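 Female Swiss Webster mice (~25 g), six per group, dosed po by gavage with inhibitor suspended in 5% emulphor. 30 min later, 0.5 μCi/mouse [5-3H]mevalonolactone in saline given sc. Livers removed 30 min after that and saponified in KOH/EtOH overnight at 55 °C, then petroleum-ether extracted. Nonsaponifiable dpm counted. Compounds first tested at a single dose (typically 12 or 24 mg/kg).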

[4] = system: Mus musculus; experiment: Ability to inhibit the incorporation of [5-3H]-mevalonolactone into cholesterol by in vivo mouse assay by peroral administration at a dose of 24 mg/kg; assay type: functional; conditions: route oral; how it was run: as §1

Structure (SMILES) | Relative activity [1] | IC50 [2] | ED50 [3] | inhibition in vivo at 24 mg/kg [4]
CCCC(=O)O[C@@H]1[C@@H](O)C2(CCCCc3cccc4ccccc34)OC(C(=O)O)C(O)(C(=O)O)C1(C(=O)O)O2 (some centres undefined) | 0.00014 | 1800 nM |  | 
C=C(CCC12OC(C(=O)O)C(O)(C(=O)O)C(C(=O)O)(O1)[C@H](OC(=O)N(C)C)[C@H]2O)[C@@H](OC(C)=O)[C@H](C)Cc1ccccc1 (some centres undefined) |  |  | > 24 mg/kg | 
C=C(CCC12OC(C(=O)O)C(O)(C(=O)O)C(C(=O)O)(O1)[C@H](OC(=O)NCc1ccccc1)[C@H]2O)[C@@H](OC(C)=O)[C@H](C)Cc1ccccc1 (some centres undefined) | 0.14 | 1.6 nM | 40 mg/kg | 
C=C(CCC12OC(C(=O)O)C(O)(C(=O)O)C(C(=O)O)(O1)[C@H](OC(=O)OC)[C@H]2O)[C@@H](OC(C)=O)[C@H](C)Cc1ccccc1 (some centres undefined) | 0.06 | 3.5 nM | 9 mg/kg | 
C=C(CCC12OC(C(=O)O)C(O)(C(=O)O)C(C(=O)O)(O1)[C@H](OC(=O)NC1CC1)[C@H]2O)[C@@H](OC(C)=O)[C@H](C)Cc1ccccc1 (some centres undefined) | 0.09 | 3.2 nM | 11 mg/kg | 
CC[C@H](C)C[C@H](C)CCC(=O)O[C@@H]1[C@@H](O)C2(CCCCCCc3ccccc3)OC(C(=O)O)C(O)(C(=O)O)C1(C(=O)O)O2 (some centres undefined) | 0.144 | 1.8 nM |  | -2%
C=C(CCC12OC(C(=O)O)C(O)(C(=O)O)C(C(=O)O)(O1)[C@H](OC(=O)OCC)[C@H]2O)[C@@H](OC(C)=O)[C@H](C)Cc1ccccc1 (some centres undefined) | 0.02 | 9.2 nM | 9 mg/kg | 
C=C(CCC12OC(C(=O)O)C(O)(C(=O)O)C(C(=O)O)(O1)[C@H](OC(=O)CCC)[C@H]2O)[C@@H](OC(=O)CC)[C@H](C)Cc1ccccc1 (some centres undefined) | 0.03 | 8.8 nM |  | 67%
C=C(CCC12OC(C(=O)O)C(O)(C(=O)O)C(C(=O)O)(O1)[C@H](OC(=O)OC(C)C)[C@H]2O)[C@@H](OC(C)=O)[C@H](C)Cc1ccccc1 (some centres undefined) | 0.1 | 3 nM | 10 mg/kg | 
C=C(CCC12OC(C(=O)O)C(O)(C(=O)O)C(C(=O)O)(O1)[C@H](OC(=O)NCCC[C@@H](C)C[C@@H](C)CC)[C@H]2O)[C@@H](OC(C)=O)[C@H](C)Cc1ccccc1 (some centres undefined) | 0.25 | 0.8 nM |  | -2%
C=C(C)CC(=O)O[C@@H]1[C@@H](O)C2(CCC(=C)[C@@H](OC(C)=O)[C@H](C)Cc3ccccc3)OC(C(=O)O)C(O)(C(=O)O)C1(C(=O)O)O2 (some centres undefined) | 0.06 | 5.6 nM | 12 mg/kg | 
C=C(CCC12OC(C(=O)O)C(O)(C(=O)O)C(C(=O)O)(O1)[C@H](OC(=O)NC)[C@H]2O)[C@@H](OC(C)=O)[C@H](C)Cc1ccccc1 (some centres undefined) |  |  | 11 mg/kg | 
C=C(CCC12OC(C(=O)O)C(O)(C(=O)O)C(C(=O)O)(O1)[C@H](OCCCC)[C@H]2O)[C@@H](OC(C)=O)[C@H](C)Cc1ccccc1 (some centres undefined) | 0.08 | 2 nM | 12 mg/kg | 
C=C(CCC12OC(C(=O)O)C(O)(C(=O)O)C(C(=O)O)(O1)[C@H](OCCC(C)C)[C@H]2O)[C@@H](OC(C)=O)[C@H](C)Cc1ccccc1 (some centres undefined) | 0.09 | 2.3 nM | 9 mg/kg | 
C=C(CCC12OC(C(=O)O)C(O)(C(=O)O)C(C(=O)O)(O1)[C@H](OC(=O)NCC1CC1)[C@H]2O)[C@@H](OC(C)=O)[C@H](C)Cc1ccccc1 (some centres undefined) | 0.04 | 17 nM | 8 mg/kg | 
CCCC(=O)O[C@@H]1[C@@H](O)C2(CCCCCCc3ccccc3)OC(C(=O)O)C(O)(C(=O)O)C1(C(=O)O)O2 (some centres undefined) | 0.0008 | 362 nM |  | -6%

Structure (SMILES) | Relative activity [1] | IC50 [2] | ED50 [3] | inhibition in vivo at 24 mg/kg [4]
C=C(CCC12OC(C(=O)O)C(O)(C(=O)O)C(C(=O)O)(O1)[C@H](OCCC[C@@H](C)C[C@@H](C)CC)[C@H]2O)[C@@H](OC(C)=O)[C@H](C)Cc1ccccc1 (some centres undefined) | 1 | 0.2 nM |  | 38%
C=C(CCC12OC(C(=O)O)C(OCCCCCCCCCCCC)(C(=O)O)C(C(=O)O)(O1)[C@H](O)[C@H]2O)[C@@H](OC(C)=O)[C@H](C)Cc1ccccc1 (some centres undefined) | 0.08 | 1.2 nM |  | 
C=C(CCC12OC(C(=O)O)C(O)(C(=O)O)C(C(=O)O)(O1)[C@H](OC(=O)NC(C)C)[C@H]2O)[C@@H](OC(C)=O)[C@H](C)Cc1ccccc1 (some centres undefined) | 0.05 | 8 nM | 6 mg/kg | 
C=C(CCC12OC(C(=O)O)C(O)(C(=O)O)C(C(=O)O)(O1)[C@H](OC(=S)NC(C)C)[C@H]2O)[C@@H](OC(C)=O)[C@H](C)Cc1ccccc1 (some centres undefined) |  | 14 nM |  | 
CC[C@H](C)C[C@H](C)CCC(=O)O[C@@H]1[C@@H](O)C2(CCCCc3ccccc3)OC(C(=O)O)C(O)(C(=O)O)C1(C(=O)O)O2 (some centres undefined) | 0.002 | 137 nM |  | 
C=C(CCC12OC(C(=O)O)C(O)(C(=O)O)C(C(=O)O)(O1)[C@H](OCCC)[C@H]2O)[C@@H](OC(C)=O)[C@H](C)Cc1ccccc1 (some centres undefined) | 0.05 | 10 nM | 8 mg/kg | 
C=C(CCC12OC(C(=O)O)C(O)(C(=O)O)C(C(=O)O)(O1)[C@H](OC(=O)NCC)[C@H]2O)[C@@H](OC(C)=O)[C@H](C)Cc1ccccc1 (some centres undefined) | 0.02 | 16 nM | 11 mg/kg | 
C=C(CCC12OC(C(=O)O)C(O)(C(=O)O)C(C(=O)O)(O1)[C@H](OC(=O)NC1CCC1)[C@H]2O)[C@@H](OC(C)=O)[C@H](C)Cc1ccccc1 (some centres undefined) | 0.05 | 14 nM | 6 mg/kg | 
C=C(CCC12OC(C(=O)O)C(O)(C(=O)O)C(C(=O)O)(O1)[C@H](OC(=O)CC)[C@H]2O)[C@@H](OC(C)=O)[C@H](C)Cc1ccccc1 (some centres undefined) | 0.02 | 11 nM | 12 mg/kg | 
C=C(CCC12OC(C(=O)O)C(O)(C(=O)O)C(C(=O)O)(O1)[C@H](OC(=O)[C@@H](C)CC)[C@H]2O)[C@@H](OC(C)=O)[C@H](C)Cc1ccccc1 (some centres undefined) | 0.04 | 18 nM | 24 mg/kg | 
C=C(CCC12OC(C(=O)O)C(O)(C(=O)O)C(C(=O)O)(O1)[C@H](OC(=O)C(C)C)[C@H]2O)[C@@H](OC(C)=O)[C@H](C)Cc1ccccc1 (some centres undefined) | 0.02 | 21 nM | 8 mg/kg | 
C=C(CCC12OC(C(=O)O)C(O)(C(=O)O)C(C(=O)O)(O1)[C@H](OC(C)=O)[C@H]2O)[C@@H](OC(C)=O)[C@H](C)Cc1ccccc1 (some centres undefined) | 0.02 | 36.1 nM | 18 mg/kg | 
C=C(CCC12OC(C(=O)O)C(O)(C(=O)O)C(C(=O)O)(O1)[C@H](OC(=O)CC(C)C)[C@H]2O)[C@@H](OC(C)=O)[C@H](C)Cc1ccccc1 (some centres undefined) | 0.13 | 4.3 nM | 11 mg/kg | 
C=C(CCC12OC(C(=O)O)C(O)(C(=O)O)C(C(=O)O)(O1)[C@H](OC(=O)CCC)[C@H]2O)[C@@H](OC(C)=O)[C@H](C)Cc1ccccc1 (some centres undefined) | 0.07 | 9.2 nM | 4.5 mg/kg | 
C=C(CCC12OC(C(=O)O)C(O)(C(=O)O)C(C(=O)O)(O1)[C@H](OC(=O)CCCOC)[C@H]2O)[C@@H](OC(C)=O)[C@H](C)Cc1ccccc1 (some centres undefined) | 0.03 | 25 nM | 20 mg/kg | 
